Measured values taken from ChEMBL document CHEMBL1155193, “Acyloxymethyl esterification of nodularin-R and microcystin-LA produces inactive protoxins that become reactivated and produce apoptosis inside intact cells” (J Med Chem, 2009).
Active and inactive are the calls of the source. The calls are words filed in the database; no cut-off is given here. Starred links: 1 amine or outer side, 2 acyl side, 3 side chain; linkers in the order of their positions; H or OH if unused. Positions of bridges follow the written chain, without caps; N, C: chain ends. Non-standard residues stand in square brackets, D forms with d. Residues, ends and D or L forms follow the SMILES beside them. Adda = CO[C@@H](Cc1ccccc1)[C@@H](C)/C=C(C)/C=C/[C@H](N[*:1])[C@H](C)C(=O)[*:2]; X1 = CC(C)C[C@H](N[*:1])C(=O)C[C@@H](C(=O)O)[C@H](C)C(=O)[*:2]; dAsp(3S-Me) = C[C@H](C(=O)[*:3])[C@@H](N[*:1])C(=O)[*:2]; d(γGlu) = O=C(O)[C@@H](CCC(=O)[*:2])N[*:1]; NMeDha = C=C(NC)C(=O)O

Columns and labels:
[1] = Lipophilicity, logD at pH 7.4; format: physicochemical; settings: buffer
Summary of the method: (§1)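 In silico estimate under a standard ionic condition (0.1 M Cl⁻, 0.1 M Na⁺/K⁺) at pI and at pH 7.4. pKa was estimated in macro mode at 310 K.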

[2] = system: NIH3T3; assay: Induction of apoptosis in Swiss mouse 3T3 cells up to 120 uM after 3 hrs by Hoechst 33342 staining-based fluorescence microscopy; format: cell-based; settings: nih3t3, 3 h
Summary of the method: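 Swiss 3T3 mouse fibroblasts kept in RPMI with 10% FCS at 37 °C, 5% CO₂. About 7000 cells per well were exposed to various toxin concentrations for 3 h in fresh serum-free medium. The incubation was stopped with buffered formaldehyde containing Hoechst 33342, and apoptosis was scored by fluorescence and DIC microscopy. Mean ± SEM of three experiments.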

[3] = Lipophilicity, logD at pI; format: physicochemical; settings: octanol/water; summary of the method: as §1
[4] = Stability assessed as formation of nodularin-R by HPLC analysis in presence of pig liver esterase; format: ADME; settings: isolated protein
[5] = target: Serine/threonine-protein phosphatase 2A catalytic subunit alpha isoform (Oryctolagus cuniculus) (UniProt P67777); assay: Displacement of [125]MC-YR from rabbit skeletal muscle protein phosphatase 2A after 1 hr; format: tissue-based; settings: Muscle tissue
[6] = system: Hepatocyte; assay: Cytotoxicity against Wistar rat hepatocytes harboring transporter Oatp1b2 assessed as appearance of polarized cell blebbing at 60 nM after 90 mins by differential interference contrast microscopy; format: ADME, cell-based; settings: 1.5 h, 0.06 µM
[7] = system: NIH3T3; assay: Induction of apoptosis in Swiss mouse 3T3 cells assessed as appearance of apoptotic morphology at 100 uM injected directly into intact cells after 3 hrs by Hoechst 33342 staining-based fluorescence microscopy in presence of esterase; format: cell-based; settings: nih3t3, 3 h
[8] = system: Hepatocyte; assay: Cytotoxicity against Wistar rat hepatocytes harboring transporter Oatp1b2 assessed as appearance of polarized cell blebbing at 80 nM after 90 mins by differential interference contrast microscopy; format: ADME, cell-based; settings: 1.5 h, 0.08 µM
[9] = system: Hepatocyte; assay: Cytotoxicity against Wistar rat hepatocytes harboring transporter Oatp1b2 assessed as appearance of polarized cell blebbing at 0.2 uM after 90 mins by differential interference contrast microscopy; format: ADME, cell-based; settings: 1.5 h
[10] = system: Hepatocyte; assay: Cytotoxicity against Wistar rat hepatocytes harboring transporter Oatp1b2 assessed as appearance of polarized cell blebbing at 4 uM after 90 mins by differential interference contrast microscopy; format: ADME, cell-based; settings: 1.5 h

Sequence of Serine/threonine-protein phosphatase 2A catalytic subunit alpha isoform (Oryctolagus cuniculus) (P67777 whole entry, canonical isoform): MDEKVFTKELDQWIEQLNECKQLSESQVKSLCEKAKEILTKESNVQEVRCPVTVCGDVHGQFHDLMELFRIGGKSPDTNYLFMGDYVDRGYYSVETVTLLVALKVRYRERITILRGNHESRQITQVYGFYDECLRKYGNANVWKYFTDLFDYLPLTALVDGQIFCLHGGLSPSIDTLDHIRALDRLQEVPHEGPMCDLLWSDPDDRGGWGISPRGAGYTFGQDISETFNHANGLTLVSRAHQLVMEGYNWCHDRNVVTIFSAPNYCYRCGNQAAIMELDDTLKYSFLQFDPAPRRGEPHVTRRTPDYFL

SMILES	logD ([1]; read-out: logD)	Activity [2]	logD [3]	Stability [4]	Activity [5]	Activity [6]	Activity [7]	Activity [8]	Activity [9]	logD [1]	Activity [10]
C/C=C1/NC(=O)CC[C@H](C(=O)OCOC(C)=O)NC(=O)[C@@H](C)[C@H](/C=C/C(C)=C/[C@H](C)[C@H](Cc2ccccc2)OC)NC(=O)[C@H](CCCNC(=N)N)NC(=O)[C@@H](C)[C@H](C(=O)OCOC(C)=O)NC1=O	-2	< 20%	0.4	Unstable	inactive	Toxic	Toxic	–	–	–	–
C/C=C1/C(=O)N[C@@H](C(=O)O)[C@H](C)C(=O)N[C@@H](CCCNC(=N)N)C(=O)N[C@@H](/C=C/C(C)=C/[C@H](C)[C@H](Cc2ccccc2)OC)[C@H](C)C(=O)N[C@@H](C(=O)O)CCC(=O)N1C [NODULARIN]	–	–	-3.1	–	–	–	Toxic	Toxic	–	–	–
C/C=C1/NC(=O)CC[C@H](C(=O)OCOC(=O)CC)NC(=O)[C@@H](C)[C@H](/C=C/C(C)=C/[C@H](C)[C@H](Cc2ccccc2)OC)NC(=O)[C@H](CCCNC(=N)N)NC(=O)[C@@H](C)[C@H](C(=O)OCOC(=O)CC)NC1=O	-0.7	< 20%	1.6	Unstable	–	Toxic	Toxic	–	–	–	–
C=C1C(=O)N[C@H](C)C(=O)N[C@@H](CC(C)C)C(=O)N[C@@H](C(=O)O)[C@H](C)C(=O)N[C@@H](CCCNC(=N)N)C(=O)N[C@@H](/C=C/C(C)=C/[C@H](C)[C@H](Cc2ccccc2)OC)[C@H](C)C(=O)N[C@@H](C(=O)O)CCC(=O)N1C [MICROCYSTIN-LR] (R[Adda][d(γGlu)][NMeDha][dA]L[dAsp(3S-Me)]-OH; lactam N-7)	–	–	–	–	–	–	Toxic	–	Toxic	–	–
C=C1C(=O)N[C@H](C)C(=O)N[C@@H](CC(C)C)C(=O)C[C@@H](C(=O)O)[C@H](C)C(=O)N[C@@H](C)C(=O)N[C@@H](/C=C/C(C)=C/[C@H](C)[C@H](Cc2ccccc2)OC)[C@H](C)C(=O)N[C@@H](C(=O)O)CCC(=O)N1C [MICROCYSTIN-LA] ([NMeDha][dA][X1]A[Adda][dE]-OH; lactam N-6)	–	–	0.3	–	–	–	–	–	–	–	–
C/C=C1/NC(=O)CC[C@H](C(=O)O)NC(=O)[C@@H](C)[C@H](/C=C/C(C)=C/[C@H](C)[C@H](Cc2ccccc2)OC)NC(=O)[C@H](CCC/N=C2/N=C(c3ccccc3)C(O)N2)NC(=O)[C@@H](C)[C@H](C(=O)O)NC1=O (some centres undefined)	–	< 20%	-1.4	–	–	–	Toxic	–	–	-4.8	Toxic
